Experimental data: PMC2741613 (Journal of the American Chemical Society, 2009)

What was measured:
Type in all cases: biochemical
VHX = target: T1, VHX (Homo sapiens, UniProt Q9NRW4); test: PTP activity assay with pNPP, VHX
T1 sequence (Q9NRW4 1-184): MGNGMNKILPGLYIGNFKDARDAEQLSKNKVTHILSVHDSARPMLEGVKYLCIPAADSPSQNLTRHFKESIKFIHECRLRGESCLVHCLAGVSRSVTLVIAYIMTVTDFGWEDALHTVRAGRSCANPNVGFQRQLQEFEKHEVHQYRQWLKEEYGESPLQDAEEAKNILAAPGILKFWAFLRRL
Procedure, shortened: (§1)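 Reactions started by adding enzyme to mixtures with various pNPP and test-compound concentrations. Rates were fitted with an enzyme-kinetics model for Ki.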

LMWPTP = target: T2, LMWPTP (Homo sapiens, UniProt P24666); test: PTP activity assay with pNPP, LMWPTP
T2 sequence (P24666 1-158): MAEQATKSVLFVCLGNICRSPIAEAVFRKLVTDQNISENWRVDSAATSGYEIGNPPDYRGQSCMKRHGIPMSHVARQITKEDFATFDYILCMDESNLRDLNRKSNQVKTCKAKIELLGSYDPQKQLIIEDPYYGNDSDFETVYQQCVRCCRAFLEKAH
Procedure, shortened: as §1

Lyp = target: T3, Lyp (Homo sapiens, UniProt Q9Y2R2); test: PTP activity assay with pNPP, Lyp
T3 sequence (Q9Y2R2 1-807): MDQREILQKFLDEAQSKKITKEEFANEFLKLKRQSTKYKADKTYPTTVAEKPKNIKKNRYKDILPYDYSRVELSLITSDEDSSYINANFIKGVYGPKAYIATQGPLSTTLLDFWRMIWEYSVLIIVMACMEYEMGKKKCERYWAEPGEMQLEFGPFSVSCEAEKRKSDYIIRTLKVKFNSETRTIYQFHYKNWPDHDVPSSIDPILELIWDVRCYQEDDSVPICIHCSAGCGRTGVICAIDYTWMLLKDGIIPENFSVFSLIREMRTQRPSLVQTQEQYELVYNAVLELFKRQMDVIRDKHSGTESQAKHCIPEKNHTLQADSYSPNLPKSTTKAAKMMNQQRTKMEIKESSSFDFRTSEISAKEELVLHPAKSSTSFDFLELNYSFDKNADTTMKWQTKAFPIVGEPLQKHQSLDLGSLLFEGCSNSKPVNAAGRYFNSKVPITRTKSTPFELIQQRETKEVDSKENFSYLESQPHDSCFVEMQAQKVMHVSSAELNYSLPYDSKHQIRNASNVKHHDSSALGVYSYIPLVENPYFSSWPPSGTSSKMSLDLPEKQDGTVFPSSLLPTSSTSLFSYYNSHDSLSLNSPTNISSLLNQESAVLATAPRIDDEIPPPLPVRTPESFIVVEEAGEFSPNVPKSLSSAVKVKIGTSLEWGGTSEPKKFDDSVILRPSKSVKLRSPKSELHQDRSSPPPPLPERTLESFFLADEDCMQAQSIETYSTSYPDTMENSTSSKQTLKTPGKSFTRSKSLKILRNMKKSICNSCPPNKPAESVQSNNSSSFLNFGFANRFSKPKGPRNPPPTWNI

TC-PTP = target: T4, TC-PTP (Homo sapiens, UniProt P17706); test: TC-PTP-catalyzed pNPP hydrolysis inhibition
T4 sequence (P17706 1-415): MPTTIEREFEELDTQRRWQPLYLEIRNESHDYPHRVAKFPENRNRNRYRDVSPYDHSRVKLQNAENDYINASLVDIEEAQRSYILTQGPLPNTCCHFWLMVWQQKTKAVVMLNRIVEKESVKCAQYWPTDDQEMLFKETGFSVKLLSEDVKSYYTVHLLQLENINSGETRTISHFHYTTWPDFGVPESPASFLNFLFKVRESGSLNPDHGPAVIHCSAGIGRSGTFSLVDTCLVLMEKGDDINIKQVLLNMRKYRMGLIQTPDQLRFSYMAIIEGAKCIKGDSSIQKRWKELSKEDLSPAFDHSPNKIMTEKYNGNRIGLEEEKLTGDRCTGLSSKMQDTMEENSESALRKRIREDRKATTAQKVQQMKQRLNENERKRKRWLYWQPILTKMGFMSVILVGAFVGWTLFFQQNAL
Procedure, shortened: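 IC50: enzyme added last (10 nM or 0.4 nM final) to 2 mM pNPP (Km) plus varied test compound, 30 min at room temperature, NaOH quench, A405. Reversibility: enzyme preincubated with test compound 30 min before pNPP. Mode/Ki: 0.4 nM enzyme, varied pNPP and inhibitor, kinetic fit.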

He-PTP = target: T5, He-PTP (Homo sapiens, UniProt P35236); test: PTP activity assay with pNPP, He-PTP
T5 sequence (P35236 1-360): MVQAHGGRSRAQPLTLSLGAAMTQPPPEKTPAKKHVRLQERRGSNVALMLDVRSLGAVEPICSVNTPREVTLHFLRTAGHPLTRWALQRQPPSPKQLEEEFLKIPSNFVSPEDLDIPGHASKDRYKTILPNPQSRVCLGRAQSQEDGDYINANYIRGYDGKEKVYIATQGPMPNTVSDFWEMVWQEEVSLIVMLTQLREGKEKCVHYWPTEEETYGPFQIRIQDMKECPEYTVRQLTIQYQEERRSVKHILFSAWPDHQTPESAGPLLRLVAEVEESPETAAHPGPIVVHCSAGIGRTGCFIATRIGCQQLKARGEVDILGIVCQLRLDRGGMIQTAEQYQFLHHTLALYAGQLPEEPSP
Procedure, shortened: as §1

Question: How did the Ki (VHX) turn out when `CCc1ccc(C(=O)NCCCC[C@H](NC(=O)[C@H](Cc2ccc(C(F)(F)P(=O)(O)O)cc2)NC(=O)[C@H](Cc2ccccc2)NC(=O)CO[C@H]2C[C@@H](C)CC[C@@H]2C(C)C)C(N)=O)cc1` [Compound 8] was run?
Answer: Its Ki is > 1000 nM.

Question: And the Ki (LMWPTP)?
Answer: Its Ki is > 1000 nM.

Question: What about the Ki (Lyp) of the same compound?
Answer: The Ki was > 1000 nM.

Question: What about the “reversibility of TC-PTP inhibition” value (TC-PTP; IC50 without or with 30 min preincubation) of the same compound?
Answer: Its value is “reversible”.

Question: What about the “mode of TC-PTP inhibition” value (TC-PTP; Lineweaver-Burk analysis, pNPP) of the same compound?
Answer: The value was “competitive”.

Question: And the Ki (TC-PTP; TC-PTP, pNPP substrate)?
Answer: Its Ki is 4.3 ± 0.2 nM.

Question: What about the Ki (He-PTP) of the same compound?
Answer: The Ki was > 1000 nM.
